What was measured:
Enterococcus faecium = assay: Inhibition of the growth of Streptococcus faecium; type: functional, organism-based
Summary of the method: (§1)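 Bacterial growth inhibition with folate at 1 ng/mL in the medium. Reported as IC50.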

Lacticaseibacillus casei = assay: Inhibition of the growth of Lactobacillus casei; type: functional, organism-based; summary of the method: as §1
[1] = molecular target: T1, Trifunctional purine biosynthetic protein adenosine-3 (Mus musculus, UniProt Q64737); assay: Inhibition of the GAR transformylase in L1210
T1 sequence (Q64737 whole entry): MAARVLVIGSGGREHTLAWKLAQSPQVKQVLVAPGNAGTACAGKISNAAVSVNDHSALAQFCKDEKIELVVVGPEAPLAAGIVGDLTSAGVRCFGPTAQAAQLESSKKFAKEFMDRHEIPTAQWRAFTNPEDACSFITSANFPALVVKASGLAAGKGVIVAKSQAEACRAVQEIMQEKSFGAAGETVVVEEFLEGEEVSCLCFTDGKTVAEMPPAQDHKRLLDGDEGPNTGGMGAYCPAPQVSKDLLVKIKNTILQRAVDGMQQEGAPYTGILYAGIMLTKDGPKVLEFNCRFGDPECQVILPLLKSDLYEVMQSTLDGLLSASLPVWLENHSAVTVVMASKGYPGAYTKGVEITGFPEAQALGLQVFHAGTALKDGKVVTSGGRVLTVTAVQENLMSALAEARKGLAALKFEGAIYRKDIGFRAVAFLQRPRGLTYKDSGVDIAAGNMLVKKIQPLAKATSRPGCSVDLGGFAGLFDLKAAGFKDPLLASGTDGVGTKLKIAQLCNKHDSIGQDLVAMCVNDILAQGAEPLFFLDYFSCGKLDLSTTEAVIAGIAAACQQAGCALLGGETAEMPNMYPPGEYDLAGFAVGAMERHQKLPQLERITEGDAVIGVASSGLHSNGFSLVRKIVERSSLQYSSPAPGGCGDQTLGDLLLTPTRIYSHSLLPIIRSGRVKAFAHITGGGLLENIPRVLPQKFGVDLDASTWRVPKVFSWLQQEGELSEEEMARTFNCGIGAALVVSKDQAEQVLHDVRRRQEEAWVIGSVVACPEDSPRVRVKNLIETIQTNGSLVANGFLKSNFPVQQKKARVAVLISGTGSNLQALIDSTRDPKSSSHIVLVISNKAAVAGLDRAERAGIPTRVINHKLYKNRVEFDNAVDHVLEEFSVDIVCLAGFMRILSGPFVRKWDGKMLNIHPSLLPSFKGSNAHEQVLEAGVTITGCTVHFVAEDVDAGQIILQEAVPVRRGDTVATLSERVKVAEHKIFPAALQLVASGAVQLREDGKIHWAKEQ

MCF7 = assay: Inhibition of the growth of MCF-7 human breast adenocarcinoma cells; type: functional, cell-based
Summary of the method: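 MCF-7 cells grown as monolayers in RPMI 1640 with 10% dialyzed heat-inactivated fetal calf serum. 10 nM calcium leucovorin replaced folic acid as the folate source. Cells were seeded at 7.5 × 10⁴ cells/mL. The result is reported as IC50.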

[2] = molecular target: T2, Trifunctional purine biosynthetic protein adenosine-3 (Homo sapiens, UniProt P22102); assay: Inhibition of the GAR transformylase in MOLT-4 human leukemia cells
T2 sequence (P22102 whole entry): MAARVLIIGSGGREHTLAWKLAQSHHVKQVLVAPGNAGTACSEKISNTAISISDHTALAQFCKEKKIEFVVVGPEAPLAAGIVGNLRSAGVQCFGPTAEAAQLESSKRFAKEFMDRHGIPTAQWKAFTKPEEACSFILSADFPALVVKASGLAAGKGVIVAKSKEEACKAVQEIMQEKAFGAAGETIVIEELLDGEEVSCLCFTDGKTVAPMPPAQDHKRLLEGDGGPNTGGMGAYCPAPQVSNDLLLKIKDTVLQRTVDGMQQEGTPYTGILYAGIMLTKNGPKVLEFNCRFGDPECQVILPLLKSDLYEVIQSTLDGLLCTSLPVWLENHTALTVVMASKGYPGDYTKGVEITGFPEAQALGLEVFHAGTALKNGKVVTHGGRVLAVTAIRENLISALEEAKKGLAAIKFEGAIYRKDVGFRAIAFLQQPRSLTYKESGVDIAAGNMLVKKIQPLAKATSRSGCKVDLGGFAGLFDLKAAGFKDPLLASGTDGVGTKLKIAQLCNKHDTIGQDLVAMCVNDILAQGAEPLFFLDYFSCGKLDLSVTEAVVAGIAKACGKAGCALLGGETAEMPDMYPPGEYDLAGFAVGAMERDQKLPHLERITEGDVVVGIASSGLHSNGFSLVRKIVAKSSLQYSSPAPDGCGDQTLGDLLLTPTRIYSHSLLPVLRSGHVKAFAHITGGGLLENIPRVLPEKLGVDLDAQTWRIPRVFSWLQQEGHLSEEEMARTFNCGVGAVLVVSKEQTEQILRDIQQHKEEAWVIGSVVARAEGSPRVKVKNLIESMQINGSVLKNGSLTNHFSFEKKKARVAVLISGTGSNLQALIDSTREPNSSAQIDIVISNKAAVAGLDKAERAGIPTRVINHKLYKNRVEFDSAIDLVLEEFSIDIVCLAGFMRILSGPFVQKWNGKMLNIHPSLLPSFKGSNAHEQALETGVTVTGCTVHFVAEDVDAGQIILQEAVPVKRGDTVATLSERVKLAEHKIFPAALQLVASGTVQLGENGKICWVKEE

MOLT-4 = assay: Inhibition of the growth of MOLT-4 human leukemia cells; type: functional, cell-based
Summary of the method: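 MOLT-4 cells grown in suspension in RPMI 1640 with 10% dialyzed fetal calf serum. 10 nM calcium leucovorin replaced folic acid as the folate source. The result is reported as IC50.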

[3] = molecular target: T1, Trifunctional purine biosynthetic protein adenosine-3; assay: Inhibition of the GAR formyl transferase in L1210
Summary of the method: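 GAR formyltransferase activity in L1210 cell extract, run at 30 °C in 50 mM Tris-HCl, pH 7.5. Substrates were (6R)-10-formyltetrahydrofolate at 60 μM and glycylamide ribonucleotide at 0.24 mM. The result is reported as IC50.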

| IC50 [3] | Compound | IC50 (Enterococcus faecium) | IC50 (Lacticaseibacillus casei) | IC50 [1] | IC50 (MCF7) | IC50 [2] | IC50 (MOLT-4) |
| --- | --- | --- | --- | --- | --- | --- | --- |
|  | CC(CC1=Nc2c(O)nc(N)nc2NC1)Cc1ccc(C(=O)NC(CCC(=O)O)C(=O)O)cc1 (stereo not drawn) | 40 nM | 1700 nM |  |  |  |  |
|  | CC(Cc1ccc(C(=O)NC(CCC(=O)O)C(=O)O)cc1)CC1CNc2nc(N)nc(O)c2N1 (stereo not drawn) | 128 nM | 3800 nM |  |  |  |  |
|  | CC(Cc1ccc(C(=O)NC(CCC(=O)O)C(=O)O)cc1)Cc1cnc2nc(N)nc(O)c2n1 (stereo not drawn) | 250 nM | 4000 nM |  |  |  |  |
|  | Nc1nc2c(c(=O)[nH]1)NC(CCCc1ccc(C(=O)NC(CCC(=O)O)C(=O)O)cc1)CN2 (stereo not drawn) | 30 nM | 540 nM | 0.018 nM | 4500 nM | 0.014 nM | 3400 nM |
| > 2500 nM | Nc1nc(O)c2nc(CCCc3ccc(C(=O)NC(CCC(=O)O)C(=O)O)cc3)cnc2n1 (stereo not drawn) | 120 nM | 2200 nM |  |  |  |  |
|  | CN(Cc1cnc2nc(N)nc(N)c2n1)c1ccc(C(=O)N[C@@H](CCC(=O)O)C(=O)O)cc1 [METHOTREXATE] | 0.9 nM | 0.02 nM |  |  |  |  |
|  | Nc1nc(O)c2c(n1)NC[C@H](CCNc1ccc(C(=O)NC(CCC(=O)O)C(=O)O)cc1)N2 (stereo partly drawn) [TETRAHYDROHOMOFOLATE] |  |  | > 0.02 nM |  |  |  |
